Measurements collected from several papers.
PIK3CA H1047L: Phosphatidylinositol 4,5-bisphosphate 3-kinase catalytic subunit alpha isoform (PIK3CA, Homo sapiens, UniProt P42336, H1047L)
PIK3CA C420R: Phosphatidylinositol 4,5-bisphosphate 3-kinase catalytic subunit alpha isoform (PIK3CA, Homo sapiens, UniProt P42336, C420R)
PIK3CA M1043I: Phosphatidylinositol 4,5-bisphosphate 3-kinase catalytic subunit alpha isoform (PIK3CA, Homo sapiens, UniProt P42336, M1043I)
PIK3CA I800L: Phosphatidylinositol 4,5-bisphosphate 3-kinase catalytic subunit alpha isoform (PIK3CA, Homo sapiens, UniProt P42336, I800L)
PIK3CA E545K: Phosphatidylinositol 4,5-bisphosphate 3-kinase catalytic subunit alpha isoform (PIK3CA, Homo sapiens, UniProt P42336, E545K)
PIK3CA Q546K: Phosphatidylinositol 4,5-bisphosphate 3-kinase catalytic subunit alpha isoform (PIK3CA, Homo sapiens, UniProt P42336, Q546K)

| Compound | target | effect on | method | tested at | remaining binding [%] |
| --- | --- | --- | --- | --- | --- |
| CCC(=O)N[C@@H]1CC[C@H](C(=O)N(C)c2ccc(-c3nc4ccccc4o3)cc2)C1 | PIK3CA H1047L | cell-free assay | competition with immobilised ligand | 1 µM | 97 |
| O=C(Nc1c[nH]nc1C(=O)NC1CCNCC1)c1cc(F)cc(F)c1 | PIK3CA C420R | binding | competition with immobilised ligand | 1 µM | 100 |
| C[C@H]1CCN(c2nccc(-c3cnn4ncccc34)n2)C1 | PIK3CA M1043I | binding | – | 1 µM | 100 |
| O=C(c1ccc(Nc2nccc(-c3cc4ccccc4s3)n2)cc1)N1CCC(N2CCCC2)CC1 | PIK3CA I800L | binding | competition with immobilised ligand | 1 µM | 100 |
| CN1CCN(c2ccc(Nc3nccc(-c4ccccc4)n3)cc2C(F)(F)F)CC1 | PIK3CA H1047L | binding | – | 10 µM | 55 |
| c1ccc(N2CCN(Cc3nc4ccccc4[nH]3)CC2)nc1 | Phosphatidylinositol 4,5-bisphosphate 3-kinase catalytic subunit alpha isoform (PIK3CA, Homo sapiens, UniProt P42336) | cell-free assay | competition with immobilised ligand | 1 µM | 100 |
| C=CC(=O)N1CCC(C(=O)NCC(=O)N2CCN(c3nc(-c4cnc(N)nc4C(F)F)nc(N4CCOCC4)n3)CC2)CC1 | PIK3CA E545K | binding | competition with immobilised ligand | 1 µM | 0 |
| CN(C)c1nccc(-c2cnn3ncccc23)n1 | PIK3CA E545K | binding | – | 1 µM | 83 |
| CS(=O)(=O)N1CCCC(NC(=O)[C@H](CCC2CCCCC2)NC(=O)c2ccc(CNC(=O)c3cnc4ccccn34)cc2)C1 (stereo partly drawn) | PIK3CA H1047L | cell-free assay | competition with immobilised ligand | 0.1 µM | 100 |
| CN(c1nccc(-c2cnn3ncccc23)n1)C1CC1 | PIK3CA Q546K | binding | – | 1 µM | 51 |
| COc1ncc2cc3ccccc3nc2c1C#N | PIK3CA Q546K | cell-free assay | competition with immobilised ligand | 5 µM | 99 |
| CN(C)c1nccc(-c2cnc3ncccn23)n1 | PIK3CA E545K | binding | – | 1 µM | 82 |
| COCCOc1nc(-c2ccc(Cl)nc2)nc2c1CN(C(=O)c1ncn3ccccc13)CC2 | PIK3CA M1043I | cell-free assay | competition with immobilised ligand | 0.1 µM | 88 |
| CCN1CCN(Cc2ccc(C(=O)Nc3ccc(C)c(Oc4ccc5c(c4)CC(=O)N5)c3)cc2C(F)(F)F)CC1 | PIK3CA E545K | binding | competition with immobilised ligand | 1 µM | 93 |
| N[C@@H]1CCN(c2nccc(-c3cnn4ncccc34)n2)C1 | PIK3CA M1043I | binding | – | 1 µM | 100 |
| COc1cnc(Nc2cccc(S(N)(=O)=O)c2)nc1N1CCN(c2ccccc2)CC1 | PIK3CA H1047L | binding | competition with immobilised ligand | 1 µM | 81 |
| Cc1cnc(Nc2ccc(C(=O)N3CCC(N4CCCC4)CC3)cc2)nc1-c1cc2ccccc2s1 | PIK3CA C420R | binding | competition with immobilised ligand | 1 µM | 83 |
| CNC(=O)[C@@H]1CC[C@@H](n2c(-c3ccc4cnccc4c3)nc3ccc(C(=O)NCc4cccc(C(N)=O)c4)cc32)C1 | PIK3CA E545K | binding | competition with immobilised ligand | 1 µM | 84 |
| Cc1c(C(=O)O)cc(-c2ccc(C3CCNCC3)cc2)c2ccc(-c3ccc(C(F)(F)F)cc3)cc12 | PIK3CA I800L | cell-free assay | competition with immobilised ligand | 1 µM | 100 |
| c1cnn2ncc(-c3ccnc(N4CCC45COC5)n3)c2c1 | PIK3CA C420R | binding | – | 1 µM | 71 |
| O=C(O)[C@@H]1[C@@H](Cn2nnc3ccccc3c2=O)CC[C@H]1C(=O)c1ccc(OCCC2CCOCC2)cc1 | PIK3CA E545K | cell-free assay | competition with immobilised ligand | 1 µM | 80 |
| CN(C)c1ncc(F)c(-c2cnn3ncccc23)n1 | PIK3CA C420R | binding | – | 1 µM | 46 |
| FC(F)(F)c1ccc2c(c1)nc(-c1cccnc1)n2C1CC1 | PIK3CA M1043I | cell-free assay | competition with immobilised ligand | 1 µM | 100 |
| O=C(NCCCN1CCOCC1)c1ccc(Nc2nccc(-c3cc4ccccc4s3)n2)cc1 | PIK3CA Q546K | binding | competition with immobilised ligand | 1 µM | 81 |
